Experimental data taken from ChEMBL document CHEMBL3102739, “Synthesis and antiproliferative activity of conformationally restricted 1,2,3-triazole analogues of combretastatins in the sea urchin embryo model and against human cancer cell lines” (Bioorg Med Chem, 2014).

Legend:
[1] = Growth inhibition of human HOP92 cells after 48 hrs by SRB assay; type: functional; details: HOP-92, 48 h
SNB-19 = test: Growth inhibition of human SNB19 cells after 48 hrs by SRB assay; type: functional; details: SNB-19, 48 h
UACC-62 = test: Growth inhibition of human UACC62 cells after 48 hrs by SRB assay; type: functional; details: UACC-62, 48 h
K562 = test: Growth inhibition of human K562 cells after 48 hrs by SRB assay; type: functional; details: K562, 48 h
SNB-75 = test: Growth inhibition of human SNB75 cells after 48 hrs by SRB assay; type: functional; details: SNB-75, 48 h
[2] = Growth inhibition of human EKVX cells after 48 hrs by SRB assay; type: functional
IGROV-1 = test: Growth inhibition of human IGROV1 cells after 48 hrs by SRB assay; type: functional; details: IGROV-1, 48 h
COLO 205 = test: Growth inhibition of human COLO205 cells after 48 hrs by SRB assay; type: functional; details: COLO 205, 48 h
Malme-3M = test: Growth inhibition of human MALME-3M cells after 48 hrs by SRB assay; type: functional
SF-268 = test: Growth inhibition of human SF268 cells after 48 hrs by SRB assay; type: functional; details: SF-268, 48 h
SK-OV-3 = test: Growth inhibition of human SKOV3 cells after 48 hrs by SRB assay; type: functional; details: SK-OV-3, 48 h
NCI-H322M = test: Growth inhibition of human NCI-H322M cells after 48 hrs by SRB assay; type: functional
SW-620 = test: Growth inhibition of human SW620 cells after 48 hrs by SRB assay; type: functional; details: SW-620, 48 h
RPMI-8226 = test: Growth inhibition of human RPMI8226 cells after 48 hrs by SRB assay; type: functional; details: RPMI-8226, 48 h
786-0 = test: Growth inhibition of human 786-0 cells after 48 hrs by SRB assay; type: functional; details: 786-0, 48 h
[3] = Growth inhibition of human UO31 cells after 48 hrs by SRB assay; type: functional; details: UO-31, 48 h
ACHN = test: Growth inhibition of human ACHN cells after 48 hrs by SRB assay; type: functional
Paracentrotus lividus [4] = test: Antimitotic activity against sea urchin embryo model assessed as cleavage alteration of fertilized egg compound treated at 8 to 20 mins post-fertilization and 45 to 55 mins prior to first mitotic cycle completion measured 2.5 to 5.5 hrs post-fertilization; type: functional
Method in brief: (§1)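 Fertilized eggs are exposed 8–20 min after fertilization to 2-fold decreasing concentrations. Stocks are 10 mM in DMSO, then diluted 10-fold in 95% EtOH; final DMSO is at most 0.05% and EtOH at most 1%. Embryos are kept as a monolayer, up to 2000 embryos/mL, in filtered seawater at room temperature. The value is the threshold concentration giving cleavage alteration, embryo death before hatching or full mitotic arrest. Duplicates were run.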

NCI-H460 = test: Growth inhibition of human NCI-H460 cells after 48 hrs by SRB assay; type: functional; details: NCI-H460, 48 h
OVCAR-3 = test: Growth inhibition of human OVCAR3 cells after 48 hrs by SRB assay; type: functional; details: OVCAR-3, 48 h
HCT-116 = test: Growth inhibition of human HCT116 cells after 48 hrs by SRB assay; type: functional; details: HCT-116, 48 h
NCI-H522 = test: Growth inhibition of human NCI-H522 cells after 48 hrs by SRB assay; type: functional; details: NCI-H522, 48 h
M14 = test: Growth inhibition of human M14 cells after 48 hrs by SRB assay; type: functional; details: M14, 48 h
SN12C = test: Growth inhibition of human SN12C cells after 48 hrs by SRB assay; type: functional
[5] = Growth inhibition of human HCC2998 cells after 48 hrs by SRB assay; type: functional; details: HCC 2998, 48 h
[6] = Growth inhibition of human UACC257 cells after 48 hrs by SRB assay; type: functional; details: UACC-257, 48 h
A549 = test: Growth inhibition of human A549 cells after 48 hrs by SRB assay; type: functional; details: A549, 48 h
Paracentrotus lividus [7] = test: Antimitotic activity against sea urchin embryo model assessed as cleavage arrest of fertilized egg compound treated at 8 to 20 mins post-fertilization and 45 to 55 mins prior to first mitotic cycle completion measured 2.5 to 5.5 hrs post-fertilization; type: functional; method in brief: as §1
MOLT-4 = test: Growth inhibition of human MOLT4 cells after 48 hrs by SRB assay; type: functional; details: MOLT-4, 48 h
SK-MEL-28 = test: Growth inhibition of human SK-MEL-28 cells after 48 hrs by SRB assay; type: functional; details: SK-MEL-28, 48 h
NCI-H226 = test: Growth inhibition of human NCI-H226 cells after 48 hrs by SRB assay; type: functional; details: NCI-H226, 48 h
HOP-62 = test: Growth inhibition of human HOP62 cells after 48 hrs by SRB assay; type: functional; details: HOP-62, 48 h
[8] = Growth inhibition of human SF539 cells after 48 hrs by SRB assay; type: functional; details: SF-539, 48 h
CAKI-1 = test: Growth inhibition of human CAKI-1 cells after 48 hrs by SRB assay; type: functional; details: CAKI-1, 48 h
SK-MEL-5 = test: Growth inhibition of human SK-MEL-5 cells after 48 hrs by SRB assay; type: functional; details: SK-MEL-5, 48 h
HL-60(TB) = test: Growth inhibition of human HL-60(TB) cells after 48 hrs by SRB assay; type: functional; details: HL-60, 48 h
NCI-H23 = test: Growth inhibition of human NCI-H23 cells after 48 hrs by SRB assay; type: functional; details: NCI-H23, 48 h
OVCAR-8 = test: Growth inhibition of human OVCAR8 cells after 48 hrs by SRB assay; type: functional; details: OVCAR-8, 48 h
[9] = Growth inhibition of human OVCAR4 cells after 48 hrs by SRB assay; type: functional; details: OVCAR-4, 48 h
HT-29 = test: Growth inhibition of human HT-29 cells after 48 hrs by SRB assay; type: functional; details: HT-29, 48 h
[10] = Growth inhibition of human OVCAR5 cells after 48 hrs by SRB assay; type: functional; details: OVCAR-5, 48 h
[11] = Growth inhibition of human RXF393 cells after 48 hrs by SRB assay; type: functional; details: RXF 393, 48 h
SK-MEL-2 = test: Growth inhibition of human SK-MEL-2 cells after 48 hrs by SRB assay; type: functional; details: SK-MEL-2, 48 h
Paracentrotus lividus [12] = test: Antimitotic activity against sea urchin embryo free-swimming blastula model assessed as embryo spinning compound treated at 8 to 10 hrs post-fertilization measured after 0.25 to 20 hrs; type: functional, Blastula stage
CCRF-CEM = test: Growth inhibition of human CCRF-CEM cells after 48 hrs by SRB assay; type: functional
SF-295 = test: Growth inhibition of human SF295 cells after 48 hrs by SRB assay; type: functional; details: SF-295, 48 h
HCT-15 = test: Growth inhibition of human HCT15 cells after 48 hrs by SRB assay; type: functional; details: HCT-15, 48 h
SR = test: Growth inhibition of human SR cells after 48 hrs by SRB assay; type: functional
TK-10 = test: Growth inhibition of human TK10 cells after 48 hrs by SRB assay; type: functional; details: TK-10, 48 h
A498 = test: Growth inhibition of human A498 cells after 48 hrs by SRB assay; type: functional; details: A498, 48 h
KM12 = test: Growth inhibition of human KM12 cells after 48 hrs by SRB assay; type: functional; details: KM12, 48 h
LOX IMVI = test: Growth inhibition of human LOXIMVI cells after 48 hrs by SRB assay; type: functional
U-251 = test: Growth inhibition of human U251 cells after 48 hrs by SRB assay; type: functional; details: U-251, 48 h
B16 = test: Cytotoxicity against mouse B16 cells by MTT assay; type: functional, cell-based

COc1ccc(/C=C\c2cc(OC)c(OC)c(OC)c2)cc1O [COMBRETASTATIN A4]
GI50 [1]: 3 nM
GI50 (SNB-19): 4 nM
GI50 (UACC-62): 6 nM
GI50 (K562): 2 nM
GI50 (SNB-75): 8 nM
GI50 [2]: 86 nM
GI50 (IGROV-1): 15 nM
GI50 (COLO 205): 100 nM
GI50 (Malme-3M): 20 nM
GI50 (SF-268): 6 nM
GI50 (SK-OV-3): 59 nM
GI50 (NCI-H322M): 7 nM
GI50 (SW-620): 3 nM
GI50 (RPMI-8226): 3 nM
GI50 (786-0): 100 nM
GI50 [3]: 19 nM
GI50 (ACHN): 6 nM
EC (Paracentrotus lividus [4]): 0.002 µM
GI50 (NCI-H460): 3 nM
GI50 (OVCAR-3): 2 nM
GI50 (HCT-116): 3 nM
GI50 (NCI-H522): 2 nM
GI50 (M14): 3 nM
GI50 (SN12C): 6 nM
GI50 [5]: 63 nM
GI50 [6]: 3 nM
GI50 (A549): 16 nM
EC (Paracentrotus lividus [7]): 0.01 µM
GI50 (MOLT-4): 3 nM
GI50 (SK-MEL-28): 8 nM
GI50 (NCI-H226): 4 nM
GI50 (HOP-62): 3 nM
GI50 [8]: 3 nM
GI50 (CAKI-1): 26 nM
GI50 (SK-MEL-5): 4 nM
GI50 (HL-60(TB)): 2 nM
GI50 (NCI-H23): 3 nM
GI50 (OVCAR-8): 3 nM
GI50 [9]: 14 nM
GI50 (HT-29): 100 nM
GI50 [10]: 100 nM
GI50 [11]: 2 nM
GI50 (SK-MEL-2): 4 nM
EC (Paracentrotus lividus [12]): 0.05 µM
GI50 (CCRF-CEM): 3 nM
GI50 (SF-295): 4 nM
GI50 (HCT-15): 4 nM
GI50 (SR): 3 nM
GI50 (TK-10): 100 nM
GI50 (A498): 6 nM
GI50 (KM12): 5 nM
GI50 (LOX IMVI): 3 nM
GI50 (U-251): 4 nM

COc1cc(/C=C\c2ccc(N)cc2)cc(OC)c1OC
IC50 (B16): 56000 nM
